Reference: ChEMBL document CHEMBL4602726, “Discovery of the First Vitamin K Analogue as a Potential Treatment of Pharmacoresistant Seizures” (J Med Chem, 2020)

Tests used:
[1] = Toxicity in mouse HT22 cells assessed as inhibition of cell viability at 50 uM incubated for 48 hrs by Cell-titer-Blue dye based fluorescence spectrophotometry relative to control; set-up: species or system HT-22; settings: read-out: Activity
Procedure, shortened: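 HT-22 cells in DMEM high glucose with 10% FBS, 2000 per well. Serially diluted compound added after 12 h, incubated 48 h. […] Background subtracted, normalized to control wells.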

Mus musculus [2] = assay: Anti-seizure activity in CF1 mouse assessed as attenuation of psychomotor seizures at stimulus intensities of 32 mA at 400 mg/kg, ip measured at 0.25 to 4 hrs by 6 Hz limbic seizure test relative to control; format: functional
Procedure, shortened: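 Male CF-1 mice, n=8 per dose. 6 Hz, 3 s corneal stimulation at 32 or 44 mA. Compound given ip in miglyol840/DMSO (95%/5%). Time of peak effect found by testing at 0.25–4 h; dose-response run at that time. Protected if no stun, jaw/forelimb clonus, vibrissae twitching or Straub tail for ≥1 s. ED50 by Probit analysis.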

[3] = Toxicity in CF1 mouse assessed as induction of abdominal constriction measured during 1 hr observation period by writhing test; settings: in vivo
[4] = Toxicity in CF1 mouse assessed as induction of lethality measured after electric stimulation after 24 hrs at >500 mg/kg; format: organism-based; settings: in vivo
[5] = Toxicity in CF1 mouse assessed as induction of motor impairment during acute (1 hr) observation period up to 800 mg/kg by rotarod assay; format: organism-based; settings: in vivo
Procedure, shortened: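 Rotarod at 6 rpm on the same animals immediately before 6 Hz stimulation, 1 h after ip dosing. A mouse falling three times within one minute was scored impaired.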

Mus musculus [6] = assay: Anti-seizure activity in ip dosed CF1 mouse assessed as reduction in hindlimb tonic extension during seizure measured at 1 hr by MES test; format: functional
Procedure, shortened: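 Male CF-1 mice, n=8 per dose, dosed ip as 0.5% HPMC suspension, tested 1 h later. Corneal 60 Hz, 50 mA, 2 s shock after 0.5% tetracaine applied to eyes. Protection = absence of hindlimb tonic extension. ED50 from four dose levels.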

Mus musculus [7] = assay: Anti-seizure activity in ip dosed CF1 mouse assessed as attenuation of clonic forebrain seizures treated 1 hr before PTZ dosing and measured after 30 mins by scPTZ test; format: functional
Procedure, shortened: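 Male CF-1 mice, n=8 per dose, given compound ip in 0.5% HPMC. PTZ 85 mg/kg s.c. in the neck at 1 h. Animals observed 30 min in isolation cages for clonic spasms lasting 3–5 s; those without spasms counted protected.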

[8] = Toxicity in CF1 mouse assessed as induction of motor impairment during acute (1 hr) observation period by rotarod assay; settings: mouse, in vivo, 1 h
Procedure, shortened: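 Male CF-1 mice, ip dosing in miglyol 840/DMSO (95%/5%), up to 800 mg/kg. Rotarod at 6 rpm done 1 h after dosing, on the same animals just before 6 Hz testing. Falling three times within one minute scored as impaired; animals also inspected visually.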

[9] = Drug level in CD1 mouse plasma at 400 mg/kg, ip after 2 hrs by LC-MS/MS analysis; format: ADME, organism-based
Procedure, shortened: (§1)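 Male mice fasted overnight and given ip dose in 95% Miglyol 840/5% DMSO. Plasma precipitated 3:1 with acetonitrile plus internal standard. Brain homogenized 3:1 in PBS, then acetonitrile extraction. LC-MS/MS in MRM mode, standard curve 1 ng/mL–10 μg/mL. Ratio = mean tissue (ng/g) over mean plasma (ng/mL) concentration.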

[10] = Drug level in CD1 mouse plasma at 400 mg/kg, ip after 8 hrs by LC-MS/MS analysis; format: ADME, organism-based; procedure, shortened: as §1
[11] = Drug level in CD1 mouse brain at 400 mg/kg, ip after 0.5 hrs by LC-MS/MS analysis; format: ADME, organism-based; settings: read-out: Drug uptake; procedure, shortened: as §1
[12] = Drug level in CD1 mouse brain at 400 mg/kg, ip after 1 hr by LC-MS/MS analysis; format: ADME, organism-based; settings: read-out: Drug uptake; procedure, shortened: as §1
[13] = Ratio of drug level in brain to plasma in CD1 mouse at 400 mg/kg, ip after 2 hrs by LC-MS/MS analysis; format: ADME, organism-based; settings: brain and plasma, read-out: BPR; procedure, shortened: as §1
[14] = Drug reactivity with 2-mercaptoethanol measured over 6 hrs; format: physicochemical
[15] = Cmax in CD1 mouse at 5 mg/kg, iv measured after 0.083 to 24 hrs by LC-MS/MS analysis; format: ADME, organism-based; set-up: dose 5 mg/kg, route intravenous; settings: in vivo
Procedure, shortened: (§2)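 Male CD-1 mice, 3 per route. Oral and ip at 20 mg/kg by gavage needle; iv at 5 mg/kg by tail vein. Vehicles were 20% DMA:40% PEG300:40% H2O for oral/iv and 5% DMSO:95% Neobee for ip. Blood sampled 0.083–24 h, plasma protein-precipitated with acetonitrile plus internal standard, LC-MS/MS (MRM). Non-compartmental analysis, linear trapezoidal AUC.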

[16] = Cmax in CD1 mouse at 20 mg/kg, po measured after 0.083 to 24 hrs by LC-MS/MS analysis; format: ADME, organism-based; set-up: dose 20 mg/kg, route oral; settings: in vivo; procedure, shortened: as §2
[17] = AUClast in CD1 mouse at 5 mg/kg, iv measured after 0.083 to 24 hrs by LC-MS/MS analysis; format: ADME, organism-based; set-up: dose 5 mg/kg, time upper 24 hr, time lower 0.083 hr, route intravenous; settings: in vivo; procedure, shortened: as §2
[18] = AUClast in CD1 mouse at 20 mg/kg, po measured after 0.083 to 24 hrs by LC-MS/MS analysis; format: ADME, organism-based; set-up: time 0.083-24 hr, dose 20 mg/kg, route oral; settings: in vivo; procedure, shortened: as §2
Cytochrome P450 2C19 = Cytochrome P450 2C19 (Homo sapiens, UniProt P33261); assay: Inhibition of CYP2C19 in human liver microsomes using isoform-specific probe substrates incubated for 15 to 30 mins by LC-MS/MS analysis; format: ADME
Cytochrome P450 2C19, sequence (P33261 whole entry, canonical isoform): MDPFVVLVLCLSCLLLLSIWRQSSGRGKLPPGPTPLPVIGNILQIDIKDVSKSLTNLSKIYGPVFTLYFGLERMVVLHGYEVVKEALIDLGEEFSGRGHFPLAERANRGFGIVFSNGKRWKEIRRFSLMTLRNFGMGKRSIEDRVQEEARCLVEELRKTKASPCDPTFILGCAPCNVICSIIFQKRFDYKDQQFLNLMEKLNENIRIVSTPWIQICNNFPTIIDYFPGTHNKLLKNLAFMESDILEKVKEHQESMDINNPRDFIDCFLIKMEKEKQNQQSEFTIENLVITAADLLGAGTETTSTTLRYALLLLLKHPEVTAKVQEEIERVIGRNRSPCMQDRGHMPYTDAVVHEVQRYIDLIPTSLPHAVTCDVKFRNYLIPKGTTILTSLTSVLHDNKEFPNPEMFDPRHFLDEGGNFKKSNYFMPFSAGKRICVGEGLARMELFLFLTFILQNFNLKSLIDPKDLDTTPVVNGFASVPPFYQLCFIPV
Procedure, shortened: (§3)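 Pooled mixed-gender human liver microsomes 0.2 mg/mL in 100 mM potassium phosphate with 2 mM NADPH. Isoform-specific probe substrates near Km. Organic solvent ≤1% final. Incubated 37°C for 15–30 min, quenched with acetonitrile plus internal standard. Probe metabolites measured by LC-MS/MS; percent inhibition versus vehicle, IC50 by variable-slope sigmoid fit.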

Cytochrome P450 2D6 = Cytochrome P450 2D6 (Homo sapiens, UniProt P10635); assay: Inhibition of CYP2D6 in human liver microsomes using isoform-specific probe substrates incubated for 15 to 30 mins by LC-MS/MS analysis; format: ADME; procedure, shortened: as §3
Cytochrome P450 2D6, sequence (P10635 whole entry, canonical isoform): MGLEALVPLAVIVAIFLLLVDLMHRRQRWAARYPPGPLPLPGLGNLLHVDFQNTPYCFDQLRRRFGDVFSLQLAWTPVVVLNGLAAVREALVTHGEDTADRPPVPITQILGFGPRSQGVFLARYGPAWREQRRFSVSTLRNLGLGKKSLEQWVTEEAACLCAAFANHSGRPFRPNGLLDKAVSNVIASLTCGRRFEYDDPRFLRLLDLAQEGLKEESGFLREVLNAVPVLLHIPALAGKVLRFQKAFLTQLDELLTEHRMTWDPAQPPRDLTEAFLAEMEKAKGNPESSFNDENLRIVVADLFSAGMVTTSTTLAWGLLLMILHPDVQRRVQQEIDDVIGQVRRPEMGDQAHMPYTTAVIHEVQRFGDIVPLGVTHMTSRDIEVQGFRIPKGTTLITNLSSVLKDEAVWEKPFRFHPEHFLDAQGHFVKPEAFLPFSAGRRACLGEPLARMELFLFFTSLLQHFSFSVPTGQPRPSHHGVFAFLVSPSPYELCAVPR

Cytochrome P450 2C8 = molecular target: T1, Cytochrome P450 2C8 (Homo sapiens, UniProt P10632); assay: Inhibition of CYP2C8 in human liver microsomes using isoform-specific probe substrates incubated for 15 to 30 mins by LC-MS/MS analysis; format: ADME; procedure, shortened: as §3
T1 sequence (P10632 whole entry): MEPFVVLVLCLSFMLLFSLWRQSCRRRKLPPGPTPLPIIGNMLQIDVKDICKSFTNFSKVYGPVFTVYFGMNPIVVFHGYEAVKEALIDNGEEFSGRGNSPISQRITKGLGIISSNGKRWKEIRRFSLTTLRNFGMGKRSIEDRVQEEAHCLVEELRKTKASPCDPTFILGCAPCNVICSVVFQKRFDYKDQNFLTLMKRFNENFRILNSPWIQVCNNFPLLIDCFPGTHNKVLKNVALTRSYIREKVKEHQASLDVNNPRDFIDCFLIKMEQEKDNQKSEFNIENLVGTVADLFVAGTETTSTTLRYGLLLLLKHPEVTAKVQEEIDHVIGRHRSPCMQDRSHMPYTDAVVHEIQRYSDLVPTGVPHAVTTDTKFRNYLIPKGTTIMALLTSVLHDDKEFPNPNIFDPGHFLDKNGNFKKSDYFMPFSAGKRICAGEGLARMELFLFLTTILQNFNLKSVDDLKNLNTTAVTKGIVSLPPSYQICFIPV

For `CC(C)CCNC1=CC(=O)c2ccccc2C1=O`, which inhibition at 48 h, 50 µM [1] is on record?
Its inhibition at 48 h, 50 µM is 17.8%.

What about the Activity (Mus musculus [2]) of the same compound?
The Activity was 100%.

And the Activity [3]?
The Activity was “Toxic”.

And the Activity [4]?
Its Activity is “Toxic”.

What about the Activity [5] of the same compound?
The Activity was “Non-Toxic”.

What about the ED50 (Mus musculus [6]) of the same compound?
Its ED50 is 108 mg/kg.

And the ED50 (Mus musculus [7])?
Its ED50 is 349 mg/kg.

And the TD50 [8]?
The TD50 was > 800 mg/kg.

What about the concentration at 2 h [9] of the same compound?
Its concentration at 2 h is 2750 ng/mL.

And the concentration at 8 h [10]?
The concentration at 8 h was 3220 ng/mL.

What about the concentration at 0.5 h [11] of the same compound?
The concentration at 0.5 h was 3320 ng/g.

What about the concentration at 1 h [12] of the same compound?
The concentration at 1 h was 3940 ng/g.

What about the Kp at 2 h [13] of the same compound?
Its Kp at 2 h is 1.79.

And the Drug metabolism [14]?
The Drug metabolism was “Metabolite_Notdetected”.

What about the Cmax [15] of the same compound?
Its Cmax is 1910 ng/mL.

What about the Cmax [16] of the same compound?
Its Cmax is 1020 ng/mL.

What about the AUC(0-t) [17] of the same compound?
Its AUC(0-t) is 636 ng·h/mL.

And the AUC(0-t) [18]?
Its AUC(0-t) is 903 ng·h/mL.

What about the IC50 (Cytochrome P450 2C19) of the same compound?
The IC50 was 16.4 µM.

And the IC50 (Cytochrome P450 2D6)?
Its IC50 is > 100 µM.

What about the IC50 (Cytochrome P450 2C8) of the same compound?
The IC50 was 54.1 µM.
